Measurements as given in ChEMBL document CHEMBL4118039, “Inflammation Modulatory Phorbol Esters from the Seeds of Aquilaria malaccensis” (J Nat Prod, 2017).

Key:
A549 = test: Cytotoxicity against human A549 cells assessed as reduction in cell viability after 72 hrs by MTT assay; format: functional, cell-based; conditions: A549, 72 h
Neutrophil [1] = test: Anti-inflammatory activity in human neutrophils assessed as inhibition of fMLF/CB-induced elastase release by measuring degranulation of azurophilic granules using MeOSuc-Ala-Ala-ProVal-p-nitroanilide as substrate preincubated for 5 mins followed by CB/fMLF stimulation; format: functional, cell-based
Summary of the method: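 Neutrophils from human blood (dextran sedimentation, Ficoll-Hypaque, hypotonic lysis of red cells; >98% viable by trypan blue) held in Ca2+-free HBSS pH 7.4 at 4 °C. Cells at 3 × 10^5/mL with 100 μM substrate, 2 min at 37 °C, compound 5 min, then fMLF 100 nM/CB 0.5 μg/mL. A405 followed continuously. Expressed as % of drug-free fMLF/CB control; three repeats.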

Neutrophil [2] = test: Proinflammatory activity in human neutrophils assessed as superoxide anion generation at 10 uM incubated for 5 mins by spectrophotometric method relative to control; format: ADME, cell-based
Summary of the method: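 Neutrophils at 3 × 10^5/mL in Ca2+-free HBSS pH 7.4, supplemented with 0.5 mg/mL ferricytochrome c and 1 mM Ca2+. Equilibrated 2 min at 37 °C, then exposed to compound at 10 μM for 5 min without fMLF/CB. SOD-inhibitable cytochrome c reduction followed continuously at 550 nm with stirring; expressed versus fMLF/CB-activated response as 100%. Means ± SEM, n = 3−5.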

HepG2 = test: Cytotoxicity against human HepG2 cells assessed as reduction in cell viability after 72 hrs by MTT assay; format: functional, cell-based; conditions: HepG2, 72 h
Neutrophil [3] = test: Anti-inflammatory activity in human neutrophils assessed as inhibition of fMLF/CB-induced superoxide anion generation preincubated for 5 mins followed by CB stimulation for 3 mins and subsequent fMLF stimulation for 10 mins by spectrophotometric method; format: functional, cell-based
Summary of the method: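 Same neutrophil preparation. Cells at 3 × 10^5/mL with 0.5 mg/mL ferricytochrome c and 1 mM Ca2+, 2 min at 37 °C, then compound or DMSO 5 min, CB 1 μg/mL 3 min, fMLF 100 nM 10 min. SOD-inhibitable cytochrome c reduction read continuously at 550 nm with stirring. Means ± SEM, n = 3−5.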

Neutrophil [4] = test: Proinflammatory activity in human neutrophils assessed as elastase release by measuring degranulation of azurophilic granules using MeOSuc-Ala-Ala-ProVal-p-nitroanilide as substrate incubated for 5 mins relative to control; format: cell-based
Summary of the method: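 Neutrophils isolated from human blood by dextran sedimentation, Ficoll-Hypaque centrifugation and hypotonic erythrocyte lysis, >98% viable by trypan blue, held in Ca2+-free HBSS pH 7.4 at 4 °C. Cells at 3 × 10^5/mL with 100 μM substrate, equilibrated 2 min at 37 °C, then compound at 10 μM for 5 min without fMLF/CB. A405 monitored continuously; expressed versus fMLF/CB-stimulated release taken as 100%.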

Neutrophil [5] = test: Proinflammatory activity in human neutrophils assessed as superoxide anion generation at 10 uM preincubated for 5 mins followed by CB addition measured after 3 mins by spectrophotometric method relative to control; format: ADME, cell-based; conditions: 0.05 h
Summary of the method: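 Cytochrome c reduction at 550 nm as above (0.5 mg/mL ferricytochrome c, 1 mM Ca2+, 37 °C, 3 × 10^5 neutrophils/mL). Compound 10 μM given without fMLF/CB stimulation, or with CB only. Expressed relative to the fMLF/CB response taken as 100%. Means ± SEM, n = 3−5.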

Row | Compound | IC50 (A549) | IC50 (Neutrophil [1]) | Activity (Neutrophil [2]) | IC50 (HepG2) | IC50 (Neutrophil [3]) | Activity (Neutrophil [4]) | Activity (Neutrophil [5])
1 | CC(=O)O[C@@]12[C@H](OC(=O)/C=C/C=C/C=O)[C@@H](C)[C@@]3(O)[C@@H](C=C(CO)C[C@]4(O)C(=O)C(C)=C[C@@H]34)[C@@H]1C2(C)C | > 10 µM | 2.7 µM | 106.1% | > 10 µM | – | – | –
2 | CCCCCCCC/C=C\CCCCCCCC(=O)OCC1=C[C@H]2[C@@H]3C(C)(C)[C@]3(OC(C)=O)C[C@@H](C)[C@]2(O)[C@@H]2C=C(C)C(=O)[C@@]2(O)C1 | > 10 µM | > 10 µM | 18.1% | > 10 µM | – | – | –
3 | CCCCCCCC/C=C\CCCCCCCC(=O)OCC(O)COC(=O)CCCCCCC/C=C\CCCCCCCC | > 10 µM | > 10 µM | – | > 10 µM | > 10 µM | – | –
4 | CCCCCCCCCC(=O)O[C@@]12C[C@@H](C)[C@@]3(O)[C@@H](C=C(CO)C[C@]4(O)C(=O)C(C)=C[C@@H]34)[C@@H]1C2(C)C | > 10 µM | 0.8 µM | 95.3% | > 10 µM | – | – | –
5 | CCCCCCCC(=O)O[C@@]12C[C@@H](C)[C@@]3(O)[C@@H](C=C(CO)C[C@]4(O)C(=O)C(C)=C[C@@H]34)[C@@H]1C2(C)C | > 10 µM | 2.1 µM | 109.6% | > 10 µM | – | – | –
6 | CCCCCCC[C@@H](O)[C@@H](O)/C=C/C=C/C(=O)O[C@@H]1[C@@H](C)[C@@]2(O)[C@@H](C=C(CO)C[C@]3(O)C(=O)C(C)=C[C@@H]23)[C@@H]2C(C)(C)[C@]12OC(C)=O | > 10 µM | – | 106% | > 10 µM | – | 10.5% | –
7 | CCCCCCC[C@H](O)[C@@H](O)/C=C/C=C/C(=O)O[C@@H]1[C@@H](C)[C@@]2(O)[C@@H](C=C(CO)C[C@]3(O)C(=O)C(C)=C[C@@H]23)[C@@H]2C(C)(C)[C@]12OC(C)=O | > 10 µM | – | 107.1% | > 10 µM | – | 9.2% | –
8 | CCCCCCCC/C=C\CCCCCCCC(=O)OCC(CO)OC(=O)CCCCCCCCCCCCCCC (stereo unspecified) | > 10 µM | > 10 µM | – | > 10 µM | – | – | 74.5%
9 | O=c1cc(N2CCOCC2)oc2c(-c3ccccc3)cccc12 [LY-294002] | – | 3.3 µM | – | – | 1.8 µM | – | –
10 | CCCCCCCCCCCCCC(=O)O[C@@H]1[C@@H](C)[C@@]2(O)[C@@H](C=C(CO)C[C@]3(O)C(=O)C(C)=C[C@@H]23)[C@@H]2C(C)(C)[C@]12OC(C)=O [PHORBOL MYRISTATE ACETATE] | – | – | 102.7% | – | – | 44.2% | –
